Screen size: about 340,000 compounds; about 3,000 (0.88%) were called active. The full list was thinned out, with actives kept by preference. A number with no mark means an inactive call.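 The calls were made as follows: active = inhibition above about 50% at 20 µM (limit read from the data); inactive = the rest.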

Chain of Carboxy-terminal domain RNA polymerase II polypeptide A small phosphatase 1 (Homo sapiens) (Q9GZU7 76-261 limits assumed): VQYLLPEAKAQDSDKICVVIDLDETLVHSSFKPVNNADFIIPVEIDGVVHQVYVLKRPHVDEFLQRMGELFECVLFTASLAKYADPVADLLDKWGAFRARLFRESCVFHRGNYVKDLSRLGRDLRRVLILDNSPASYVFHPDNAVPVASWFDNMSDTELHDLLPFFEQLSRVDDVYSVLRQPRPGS

This experiment addresses Carboxy-terminal domain RNA polymerase II polypeptide A small phosphatase 1 (Homo sapiens) (UniProt Q9GZU7). Put plainly: inhibition of human SCP1 dephosphorylation activity – biochemical, colorimetric, uHTS, primary screen (AID 493091).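 Also: plate controls were DMSO wells with enzyme for no effect and wells lacking enzyme for full effect.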 The settings on record: Recombinant Scp1, phosphopeptide, malachite green phosphate absorbance; at 20 µM; stronger effect = higher value. In a few lines:
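Times: enzyme reaction 45 min at room temperature, colour 5 min, stabilisation 30 min. Material: SCP-1 catalytic fragment, aa 76-261. Medium: Acidic Tris acetate buffer with magnesium and detergent. Signal: colorimetric free-phosphate detection, absorbance 630 nm. Read-out basis: % inhibition of SCP-1 phosphate liberation. Reagent: Phosphorylated 17-residue peptide substrate.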
With `COCCCNc1nc2ccccc2nc1NS(=O)(=O)c1ccc(F)cc1`, the inhibition (commonly the drop in the measured response relative to a control, in per cent) is 54.7% (active).
In the case of `C=CCn1cc(C(=O)NCc2ccc(Cl)cc2)c(=O)c2cc(S(=O)(=O)N(CC)CC)ccc21`, the inhibition was -4.15%.
For `Cc1ccc(OC(=O)c2ccccc2C(=O)OCC(F)(F)C(F)F)cc1` the value was -9.39%; for `COC(=O)c1cc(OC)c(OC)cc1NC(=O)C1CCCO1` (stereo unspecified), -6.55%.
On to `Cc1ccsc1-c1nc(CSCC(=O)NCCN2CCCC2)c(C)o1`, for which the inhibition is -6.12%.
For `O=C(c1ccc(S(=O)(=O)NCc2ccco2)cc1)N1CCN(c2ccccc2)CC1`, the inhibition is 22.5%.
Consider `OC1CSc2nc3ccccc3n2C1` (stereo unspecified), for which the inhibition was -14.6%.
Consider `CSc1ccccc1NC(=O)c1cnc2sc(C)cn2c1=O`, for which the inhibition was -3.98%.
`O=C(CN1CCCCC1)NC(=O)Nc1ccccc1F`: the inhibition is 1.25%.
With `COc1ccccc1NC(=O)c1ccc(N2CC3CC(C2)c2cccc(=O)n2C3)c(NC(=O)c2cccnc2)c1` (stereo unspecified), the inhibition is -3.99%.
Take `Cc1ccc(Cc2nnc(SCC(=O)Nc3ccc(C)cc3C)[nH]c2=O)cc1`: the inhibition was 53.8% (active).
For `NS(=O)(=O)c1cccc(NC(=O)CSc2nc3ccccc3n2-c2ccccc2)c1`, the inhibition is -22.7%.
As to `Cc1cccc(NC(=O)CSc2nc3c(c(=O)[nH]2)CCC3)c1C`, the inhibition is -1.16%.
As to `COc1ccc(/C=C/C(=O)OCC(=O)NC2CCCCCC2)cc1OC`, the inhibition was 53% (active).
For `O=C(Cn1cnc([N+](=O)[O-])n1)NCCc1ccccc1`, the inhibition is -2.5%.
For `CCN(CC)CCN(C(=O)c1cccc([N+](=O)[O-])c1)c1nc2ccc(OC)cc2s1` the value was -1.97%; for `CCNC(=S)NNC(=O)c1ccc2ncccc2c1`, -9.05%.
With `N#Cc1ccc(C(=O)Nc2cccc3cccnc23)c(F)c1` the figure was 100% (active); with `Cc1c(NC(=O)C(C)OC(=O)c2c3c(nc4ccccc24)CCC(C)C3)c(=O)n(-c2ccccc2)n1C` (stereo unspecified), -2.49%.
With `Cc1ccc(NC(=O)COc2coc(CN3CCc4ccccc4C3)cc2=O)cc1Cl` the figure was 5.58%; with `O=P(O)(CP(=O)(c1ccccc1)c1ccccc1)c1ccccc1`, -4.63%; with `O=C(COC(=O)c1ccccc1)Nc1cccc(S(=O)(=O)N2CCOCC2)c1`, -6.52%.
For the compound `CCOc1cc(C2C(C(=O)OC(C)C)=C(C)NC3=C2C(=O)CCC3)cc([N+](=O)[O-])c1O` (stereo unspecified), the inhibition is -7.32%.
For `COC(=O)c1ccccc1NC(=O)C1(S(=O)(=O)c2ccc(Cl)cc2)CC1` the value was 82.2% (active).
Turning to `Cc1ccc(C2(C)NC(=O)N(CC(=O)N3CC(=O)Nc4ccccc43)C2=O)cc1` (stereo unspecified), the inhibition was -4.98%.
In the case of `O=C(Oc1ccc2c(c1)CCC2)N1CCOCC1`, the inhibition is -4.77%.

The values are drawn from PubChem BioAssay AID493091 (Sanford-Burnham Center for Chemical Genomics, 2011).
